In ChEMBL document CHEMBL2203149, “Carvacrol decreases neuronal excitability by inhibition of voltage-gated sodium channels” (J Nat Prod, 2012):
Activity calls are given as the source filed them.

Tests used:
[1] = Effect on action potential in Wistar rat DRG neuron assessed as duration at half maximal amplitute at 0.6 mM after 12 to 48 hrs by patch-clamp recordings (reference value: 1.6 +/- 0.1 ms); assay type: functional
[2] = Effect on action potential in Wistar rat DRG neuron assessed as duration at half maximal amplitute at 3 mM by intracellular recording (reference value: 1.6 +/- 0.1 ms)
[3] = species: Rattus norvegicus; assay: Inhibition of voltage-gated sodium channel of Wistar rat dissociated DRG neuron assessed as inhibition of current induced of voltage-gated sodium current at -100 mV holding potential with 5 sec intervals at 3 mM after 120 secs by patch-clamp recordings
How it was run: (§1)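 Wistar rat DRG neurons dissociated with 1 mg/mL collagenase I (75 min) and 2.5 mg/mL trypsin (15 min) at 37 °C, plated on poly-D-lysine and used 12–48 h later. Whole-cell voltage clamp used 100 ms steps to 0 mV from −100 mV every 5 s, at room temperature. External solution: 20 mM NaCl with TEA, Cs and Cd, pH 7.4. Internal solution: CsCl, pH 7.2. Drug 0.01–10 mM, n = 50 cells, logistic fit.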

[4] = Effect on action potential in Wistar rat DRG neuron assessed as amplitude reduction at 0.03 mM after 12 to 48 hrs by patch-clamp recordings (reference value: 79 +/- 1.3 mV); assay type: functional
[5] = […] of Wistar rat sciatice nerve fiber excitability assessed as increase in rheobase at 0.6 mM (reference value: 3.30 +/- 0.06 V); assay type: functional
[6] = test system: Sciatic nerve; assay: Reduction in peak-to-peak amplitude of compound action potential in Wistar rat sciatic nerve at 1 mM after 180 mins by electrophysiology; assay type: functional, tissue-based
How it was run: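 Sciatic nerve from Wistar rats (200–300 g, both sexes) held in a moist chamber, with a 15–20 mm segment immersed in Locke's solution that carried the drug (DMSO ≤0.2% v/v). One end was stimulated and evoked CAPs were recorded 40–50 mm away. Exposure lasted 180 min and began after at least 30 min of stable amplitude. Read-out was peak-to-peak amplitude, at 18–22 °C, n = 5, followed by 180 min washout.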

[7] = Effect on action potential in Wistar rat DRG neuron assessed as maximum ascendant inclination at 0.03 mM after 12 to 48 hrs by patch-clamp recordings (reference value: 151.2 +/- 6.2 V/s); assay type: functional
[8] = Effect on action potential in Wistar rat DRG neuron assessed as maximum descendant inclination at 0.1 mM by intracellular recording (reference value: -104.7 +/- 3.6 V/s)
[9] = Effect on action potential in Wistar rat DRG neuron assessed as maximum ascendant inclination at 3 mM after 12 to 48 hrs by patch-clamp recordings (reference value: 151.2 +/- 6.2 V/s); assay type: functional
[10] = Effect on action potential in Wistar rat DRG neuron assessed as elevation in current threshold levels at 0.03 to 3 mM after 12 to 48 hrs by intracellular recordings relative to control
[11] = Reduction in amplitude of compound action potential in frog sciatic nerve by electrophysiology; assay type: functional, tissue-based, Anura
[12] = Effect on action potential in Wistar rat DRG neuron assessed as maximum descendant inclination at 0.03 mM by intracellular recording (reference value: -104.7 +/- 3.6 V/s)
[13] = Effect on action potential in Wistar rat DRG neuron assessed as maximum descendant inclination at 1 mM by intracellular recording (reference value: -104.7 +/- 3.6 V/s)
[14] = test system: Sciatic nerve; assay: Inhibition of second component amplitude of compound action potential in Wistar rat Abeta and Agamma sciatic nerve within 60 mins by electrophysiology; assay type: functional, tissue-based
How it was run: (§2)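 Evoked compound action potentials in Wistar rat sciatic nerve, recorded 40–50 mm from the stimulating electrodes and sampled at 20 kHz. The segment was bathed in Locke's solution carrying the drug (0.03–1 mM) after at least 30 min of stable amplitude. Exposure lasted 180 min, then 180 min washout. Peak-to-peak amplitude, n = 5 per concentration; IC50 from a logistic fit at 180 min.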

[15] = Effect on action potential in Wistar rat DRG neuron assessed as amplitude reduction at 1 mM after 12 to 48 hrs by patch-clamp recordings (reference value: 79 +/- 1.3 mV); assay type: functional
[16] = Effect on action potential in Wistar rat DRG neuron assessed as duration at half maximal amplitute at 1 mM by intracellular recording (reference value: 1.6 +/- 0.1 ms)
[17] = Effect on action potential in Wistar rat DRG neuron assessed as maximum descendant inclination at 0.3 mM by intracellular recording (reference value: -104.7 +/- 3.6 V/s)
[18] = Effect on action potential in Wistar rat DRG neuron assessed as resting potential at 0.1 mM after 12 to 48 hrs by patch-clamp recordings (reference value: -60 +/- 1.1 mV); assay type: functional
[19] = Effect on action potential in Wistar rat DRG neuron assessed as resting potential at 0.3 mM after 12 to 48 hrs by patch-clamp recordings (reference value: -60 +/- 1.1 mV); assay type: functional
[20] = Effect on action potential in Wistar rat DRG neuron assessed as amplitude reduction at 3 mM after 12 to 48 hrs by patch-clamp recordings (reference value: 79 +/- 1.3 mV); assay type: functional
[21] = Effect on action potential in Wistar rat DRG neuron assessed as input resistance at 0.3 mM after 12 to 48 hrs by patch-clamp recordings (reference value: 25.5 +/- 2.1 Momega); assay type: functional
[22] = Effect on action potential in Wistar rat DRG neuron assessed as maximum descendant inclination at 0.6 mM by intracellular recording (reference value: -104.7 +/- 3.6 V/s)
[23] = Effect on action potential in Wistar rat DRG neuron assessed as input resistance at 0.1 mM after 12 to 48 hrs by patch-clamp recordings (reference value: 25.5 +/- 2.1 Momega); assay type: functional
[24] = Effect on action potential in Wistar rat DRG neuron assessed as amplitude reduction at 0.1 mM after 12 to 48 hrs by patch-clamp recordings (reference value: 79 +/- 1.3 mV); assay type: functional
[25] = Blockade of action potential in Wistar rat DRG neuron after 12 to 48 hrs by intracellular recordings
[26] = Effect on action potential in Wistar rat DRG neuron assessed as resting potential at 0.6 mM after 12 to 48 hrs by patch-clamp recordings (reference value: -60 +/- 1.1 mV); assay type: functional
[27] = Effect on action potential in Wistar rat DRG neuron assessed as maximum ascendant inclination at 0.1 mM after 12 to 48 hrs by patch-clamp recordings (reference value: 151.2 +/- 6.2 V/s); assay type: functional
[28] = Effect on action potential in Wistar rat DRG neuron assessed as maximum ascendant inclination at 0.3 mM after 12 to 48 hrs by patch-clamp recordings (reference value: 151.2 +/- 6.2 V/s); assay type: functional
[29] = Effect on action potential in Wistar rat DRG neuron assessed as input resistance at 0.03 mM after 12 to 48 hrs by patch-clamp recordings (reference value: 25.5 +/- 2.1 Momega); assay type: functional
[30] = […] of Wistar rat sciatice nerve fiber excitability assessed as increase in chronaxy measured as time at 0.6 mM (reference value: 59.6 +/- 1.2 microsec); assay type: functional
[31] = Effect on action potential in Wistar rat DRG neuron assessed as maximum ascendant inclination at 1 mM after 12 to 48 hrs by patch-clamp recordings (reference value: 151.2 +/- 6.2 V/s); assay type: functional
[32] = Reduction in amplitude of compound action potential in bullfrog sciatic nerve at 0.5 mM after 15 mins by electrophysiology; assay type: functional, Rana catesbeiana; conditions: Aquarana catesbeiana, 0.25 h
[33] = Effect on action potential in Wistar rat DRG neuron assessed as input resistance at 0.6 mM after 12 to 48 hrs by patch-clamp recordings (reference value: 25.5 +/- 2.1 Momega); assay type: functional
[34] = test system: Sciatic nerve; assay: Reduction in peak-to-peak amplitude of compound action potential in Wistar rat sciatic nerve after 180 mins by electrophysiology; assay type: functional, tissue-based; conditions: 3 h; how it was run: as §2
[35] = Effect on action potential in Wistar rat DRG neuron assessed as resting potential at 0.03 mM after 12 to 48 hrs by patch-clamp recordings (reference value: -60 +/- 1.1 mV); assay type: functional
[36] = Effect on action potential in Wistar rat DRG neuron assessed as input resistance at 1 mM after 12 to 48 hrs by patch-clamp recordings (reference value: 25.5 +/- 2.1 Momega); assay type: functional
[37] = Effect on action potential in Wistar rat DRG neuron assessed as duration at half maximal amplitute at 0.03 mM after 12 to 48 hrs by patch-clamp recordings (reference value: 1.6 +/- 0.1 ms); assay type: functional
[38] = Effect on action potential in Wistar rat DRG neuron assessed as amplitude reduction at 0.3 mM after 12 to 48 hrs by patch-clamp recordings (reference value: 79 +/- 1.3 mV); assay type: functional
[39] = Effect on action potential in Wistar rat DRG neuron assessed as resting potential at 3 mM after 12 to 48 hrs by patch-clamp recordings (reference value: -60 +/- 1.1 mV); assay type: functional
[40] = Effect on action potential in Wistar rat DRG neuron assessed as duration at half maximal amplitute at 0.3 mM after 12 to 48 hrs by patch-clamp recordings (reference value: 1.6 +/- 0.1 ms); assay type: functional
[41] = Effect on action potential in Wistar rat DRG neuron assessed as resting potential at 1 mM after 12 to 48 hrs by patch-clamp recordings (reference value: -60 +/- 1.1 mV); assay type: functional
[42] = test system: Sciatic nerve; assay: Reduction in peak-to-peak amplitude of compound action potential in Wistar rat sciatic nerve at 1 mM after 180 mins and measured after 180 mins washout by electrophysiology; assay type: functional, tissue-based; how it was run: as §2
[43] = Effect on action potential in Wistar rat DRG neuron assessed as amplitude reduction at 0.6 mM after 12 to 48 hrs by patch-clamp recordings (reference value: 79 +/- 1.3 mV); assay type: functional
[44] = test system: Sciatic nerve; assay: Inhibition of first component amplitude of compound action potential in Wistar rat Aalpha sciatic nerve after 180 mins by electrophysiology; assay type: functional, tissue-based; how it was run: as §2
[45] = Effect on action potential in Wistar rat DRG neuron assessed as duration at half maximal amplitute at 0.1 mM after 12 to 48 hrs by patch-clamp recordings (reference value: 1.6 +/- 0.1 ms); assay type: functional
[46] = Effect on action potential in Wistar rat DRG neuron assessed as input resistance at 3 mM after 12 to 48 hrs by patch-clamp recordings (reference value: 25.5 +/- 2.1 Momega); assay type: functional
[47] = test system: Sciatic nerve; assay: Reduction in peak-to-peak amplitude of compound action potential in Wistar rat sciatic nerve at 0.3 mM after 180 mins by electrophysiology; assay type: functional, tissue-based; how it was run: as §2
[48] = Effect on action potential in Wistar rat DRG neuron assessed as maximum ascendant inclination at 0.6 mM after 12 to 48 hrs by patch-clamp recordings (reference value: 151.2 +/- 6.2 V/s); assay type: functional
[49] = species: Rattus norvegicus; assay: Inhibition of voltage-gated sodium channel of […] rat dissociated DRG neuron assessed as inhibition of current induced of voltage-gated sodium current at holding potential by patch-clamp recordings; conditions: concentration not given here
[50] = Inhibition of voltage-gated sodium channel of Wistar rat dissociated DRG neuron assessed as inhibition of current induced of voltage-gated sodium current at -100 mV holding potential with 5 sec intervals by patch-clamp recordings; how it was run: as §1
[51] = Effect on action potential in Wistar rat DRG neuron assessed as maximum descendant inclination at 3 mM after 12 to 48 hrs by patch-clamp recordings (reference value: -104.7 +/- 3.6 V/s); assay type: functional

In the case of Cc1ccc(C(C)C)cc1O [CARVACROL], the Time [1] is reported as 0.6 ms, the Time [2] is reported as 0 ms and the inhibition [3] is reported as “Active”. The Activity [4] was 77 mV, the Activity [5] was 4.16 V and the inhibition [6] was “Active”. The Activity [7] was 128.6 V/s, the Activity [8] was -78.9 V/s and the Activity [9] was 0 V/s. For the same molecule, the Activity [10] was 62.4%, the IC50 [11] was 500 µM and the Activity [12] was -102.2 V/s. For the same molecule, the Activity [13] was -4.5 V/s, the inhibition [14] was “Active” and the Activity [15] was 4.2 mV. For the same molecule, the Time [16] was 0.2 ms, the Activity [17] was -62.7 V/s and the Activity [18] was -60.2 mV. The Activity [19] was -59.7 mV, the Activity [20] was 0 mV and the Activity [21] was 27.1 MΩ. The Activity [22] was -48 V/s, the Activity [23] was 26.7 MΩ and the Activity [24] was 53.9 mV. It also gave an IC50 [25] of 360 µM, an Activity [26] of -60.2 mV and an Activity [27] of 94.8 V/s. It also gave an Activity [28] of 84.4 V/s, an Activity [29] of 29.3 MΩ and a Time [30] of 75 microsec. It also gave an Activity [31] of 4.4 V/s, an inhibition at 500 µM [32] of 50% and an Activity [33] of 23.3 MΩ. It also gave an IC50 [34] of 500 µM, an Activity [35] of -62.6 mV and an Activity [36] of 26.3 MΩ. For the same molecule, the Time [37] was 1.6 ms, the Activity [38] was 43.9 mV and the Activity [39] was -57.5 mV. For the same molecule, the Time [40] was 0.9 ms, the Activity [41] was -60.2 mV and the inhibition [42] was “inactive”. The Activity [43] was 32.1 mV, the inhibition [44] was “Active” and the Time [45] was 1.5 ms. The Activity [46] was 20.8 MΩ, the inhibition [47] was “inactive” and the Activity [48] was 56.5 V/s. The inhibition [49] was 70%, the IC50 [50] was 370 µM and the Activity [51] was 0 V/s.

In the case of CCN(CC)CC(=O)Nc1c(C)cccc1C [LIDOCAINE], the IC50 [11] is reported as 740 µM and the inhibition at 500 µM [32] is reported as 46%.
